The source of these data is ChEMBL document CHEMBL2375290, “Nonclassical antifolates, part 3: synthesis, biological evaluation and molecular modeling study of some new 2-heteroarylthio-quinazolin-4-ones” (Eur J Med Chem, 2013).

One may read the IC50 as the concentration needed to halve the response being measured. What is called MIC is the lowest concentration that inhibits growth of the organism. A high value points to a need for much substance.

The test system of one test is Staphylococcus aureus. Put plainly: Antimicrobial activity against Staphylococcus aureus at 200 ug after 24 hrs by agar disc diffusion method. The note with it: read-out: DIZ. Format: functional.
In the next test the target is T1, Dihydrofolate reductase (Bos taurus, UniProt P00376).
T1 sequence (P00376 whole entry): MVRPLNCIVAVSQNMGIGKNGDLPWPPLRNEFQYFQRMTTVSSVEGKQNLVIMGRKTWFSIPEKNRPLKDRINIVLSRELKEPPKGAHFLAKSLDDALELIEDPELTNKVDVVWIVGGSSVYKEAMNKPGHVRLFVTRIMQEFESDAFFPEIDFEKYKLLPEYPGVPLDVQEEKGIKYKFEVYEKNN
Put plainly: Inhibition of bovine DHFR after 2 mins by spectrophotometry.

The subject of the next test is SF-295. Put plainly: Cytotoxicity against human SF295 cells at 10 uM after 48 hrs by coulter counter analysis. The class given is functional. As to conditions: SF-295, 48 h, read-out: GI.
Test [1] is described as follows: Cytotoxicity against human EKVX cells at 10 uM after 48 hrs by coulter counter analysis. Format: functional. The note with it: read-out: GI.
The next test has as its system SN12C. Put plainly: Cytotoxicity against human SN12C cells at 10 uM after 48 hrs by coulter counter analysis. The note with it: read-out: GI. The class given is functional.
The test system of another test is HL-60(TB). Put plainly: Cytotoxicity against human HL-60(TB) cells at 10 uM after 48 hrs by coulter counter analysis. As to conditions: HL-60, 48 h, read-out: GI. The class given is functional.
A further test deals with MCF7. Put plainly: Cytotoxicity against human MCF7 cells at 10 uM after 48 hrs by coulter counter analysis. Format: functional. As to conditions: MCF7, 48 h, read-out: GI.
A further test deals with UACC-62. Put plainly: Cytotoxicity against human UACC62 cells at 10 uM after 48 hrs by coulter counter analysis. The note with it: UACC-62, 48 h, read-out: GI. Format: functional.
In a further test the test system is IGROV-1. Put plainly: Cytotoxicity against human IGROV1 cells at 10 uM after 48 hrs by coulter counter analysis. Format: functional. As to conditions: IGROV-1, 48 h, read-out: GI.
Another test has as its system NCI-H23. Put plainly: Cytotoxicity against human NCI-H23 cells at 10 uM after 48 hrs by coulter counter analysis. The note with it: NCI-H23, 48 h, read-out: GI. Format: functional.
For a further test, the system named is A549. Put plainly: Cytotoxicity against human A549/ATCC cells at 10 uM after 48 hrs by coulter counter analysis. As to conditions: A549, 48 h, read-out: GI. The class given is functional.
The next test deals with Pseudomonas aeruginosa. Put plainly: Antimicrobial activity against Pseudomonas aeruginosa at 200 ug after 24 hrs by agar disc diffusion method. As to conditions: read-out: DIZ. The class given is functional. Background: Agar diffusion results depend on both activity and mobility in agar.
The next test relates to Hs-578T. Put plainly: Cytotoxicity against human Hs578T cells at 10 uM after 48 hrs by coulter counter analysis. Format: functional. As to conditions: read-out: GI.
A further test relates to SNB-75. Put plainly: Cytotoxicity against human SNB75 cells at 10 uM after 48 hrs by coulter counter analysis. The class given is functional. The note with it: SNB-75, 48 h, read-out: GI.
Test [2] in a line: Cytotoxicity against human NCI-ADR-RES cells at 10 uM after 48 hrs by coulter counter analysis. The class given is functional. The note with it: read-out: GI.
The subject of the next test is SNB-19. Put plainly: Cytotoxicity against human SNB19 cells at 10 uM after 48 hrs by coulter counter analysis. As to conditions: SNB-19, 48 h, read-out: GI. The class given is functional.
For another test, the system named is T47D. Put plainly: Cytotoxicity against human T47D cells at 10 uM after 48 hrs by coulter counter analysis. The class given is functional. As to conditions: read-out: GI.
In another test the test system is MDA-MB-231. Put plainly: Cytotoxicity against human MDA-MB-231 cells at 10 uM after 48 hrs by coulter counter analysis. Format: functional. The note with it: MDA-MB-231, 48 h, read-out: GI.
For another test, the system named is SR. Put plainly: Cytotoxicity against human SR cells at 10 uM after 48 hrs by coulter counter analysis. Format: functional. As to conditions: read-out: GI.
A further test has as its system RXF 393. Put plainly: Cytotoxicity against human RXF393 cells at 10 uM after 48 hrs by coulter counter analysis. As to conditions: RXF 393, 48 h, read-out: GI. Format: functional.
In the next test the test system is UO-31. Put plainly: Cytotoxicity against human UO31 cells at 10 uM after 48 hrs by coulter counter analysis. The class given is functional. As to conditions: UO-31, 48 h, read-out: GI.
For the next test, the system named is CCRF-CEM. Put plainly: Cytotoxicity against human CCRF-CEM cells at 10 uM after 48 hrs by coulter counter analysis. Format: functional. The note with it: read-out: GI.
For another test, the system named is NCI-H226. Put plainly: Cytotoxicity against human NCI-H226 cells at 10 uM after 48 hrs by coulter counter analysis. As to conditions: NCI-H226, 48 h, read-out: GI. The class given is functional.
The next test relates to MDA-MB-435. Put plainly: Cytotoxicity against human MDA-MB-435 cells at 10 uM after 48 hrs by coulter counter analysis. Format: functional. As to conditions: MDA-MB-435, 48 h, read-out: GI.
Test [3] concerns Bacillus subtilis. Put plainly: Antimicrobial activity against Bacillus subtilis at 200 ug after 24 hrs by agar disc diffusion method. Format: functional. As to conditions: read-out: DIZ.
In a further test the test system is Micrococcus luteus. Put plainly: Antimicrobial activity against Micrococcus luteus at 200 ug after 24 hrs by agar disc diffusion method. As to conditions: read-out: DIZ. The class given is functional.
The next test concerns RPMI-8226. Put plainly: Cytotoxicity against human RPMI8226 cells at 10 uM after 48 hrs by coulter counter analysis. The class given is functional. The note with it: RPMI-8226, 48 h, read-out: GI.
The subject of a further test is Malme-3M. Put plainly: Cytotoxicity against human MALME-3M cells at 10 uM after 48 hrs by coulter counter analysis. Format: functional. The note with it: read-out: GI.
The test system of another test is Escherichia coli. Put plainly: Antimicrobial activity against Escherichia coli at 200 ug after 24 hrs by agar disc diffusion method. As to conditions: read-out: DIZ. The class given is functional.
The next test concerns SK-MEL-5. Put plainly: Cytotoxicity against human SK-MEL-5 cells at 10 uM after 48 hrs by coulter counter analysis. The note with it: SK-MEL-5, 48 h, read-out: GI. Format: functional.
For a further test, the system named is CAKI-1. Put plainly: Cytotoxicity against human Caki1 cells at 10 uM after 48 hrs by coulter counter analysis. The class given is functional. As to conditions: CAKI-1, 48 h, read-out: GI.
The next test has as its system PC-3. Put plainly: Cytotoxicity against human PC3 cells at 10 uM after 48 hrs by coulter counter analysis. Format: functional. The note with it: PC-3, 48 h, read-out: GI.
The next test has as its system NCI-H522. Put plainly: Cytotoxicity against human NCI-H522 cells at 10 uM after 48 hrs by coulter counter analysis. The class given is functional. The note with it: NCI-H522, 48 h, read-out: GI.
For another test, the system named is A498. Put plainly: Cytotoxicity against human A498 cells at 10 uM after 48 hrs by coulter counter analysis. The class given is functional. As to conditions: A498, 48 h, read-out: GI.
In the next test the test system is OVCAR-4. Put plainly: Cytotoxicity against human OVCAR4 cells at 10 uM after 48 hrs by coulter counter analysis. The class given is functional. As to conditions: OVCAR-4, 48 h, read-out: GI.
The subject of another test is MOLT-4. Put plainly: Cytotoxicity against human MOLT4 cells at 10 uM after 48 hrs by coulter counter analysis. The class given is functional. The note with it: MOLT-4, 48 h, read-out: GI.
The subject of another test is LOX IMVI. Put plainly: Cytotoxicity against human LOXIMVI cells at 10 uM after 48 hrs by coulter counter analysis. The class given is functional. The note with it: read-out: GI.
Test [4] relates to Bacillus subtilis. Put plainly: Antimicrobial activity against Bacillus subtilis after 24 hrs by micro-dilution susceptibility method. The class given is functional. Summed up: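 Broth microdilution in Müller-Hinton broth against S. aureus IFO 3060, B. subtilis IFO 3007, E. coli IFO 3301 and P. aeruginosa IFO 3448. These are the same standard strains used in the disc-diffusion primary screen. Compounds were solubilized in DMSO. MIC recorded as the minimal inhibitory concentration.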

Converted amounts (≈) assume the structure as drawn.

As for `Cc1ccc2nc(Sc3cnc(N)s3)n(Cc3ccccc3)c(=O)c2c1`, the zone of inhibition at 200 µg/disc in the test with Staphylococcus aureus, in the test with Pseudomonas aeruginosa, with Bacillus subtilis [3], with Micrococcus luteus and in the test with Escherichia coli was 8 mm in each case. This molecule displayed an IC50 against Dihydrofolate reductase of 1 µM. Moreover, the inhibition of growth at 10 µM in the test with SF-295 was 17.3%; in test [1], 25.9%; with SN12C, under 10%; in the test with HL-60(TB), under 10%; in the test with MCF7, 10.8%; in the test with UACC-62, 12.2%. The inhibition of growth at 10 µM is 21.8% in the test with IGROV-1; under 10% in the test on NCI-H23; under 10% in the test on A549; under 10% in the test on Hs-578T; 20.4% with SNB-75; under 10% in test [2]. The inhibition of growth at 10 µM was under 10% in the test on SNB-19; under 10% in the test on T47D; 15.2% with MDA-MB-231; under 10% in the test with SR; under 10% in the test with RXF 393; 29.4% in the test on UO-31. For the same molecule, the inhibition of growth at 10 µM is under 10% with CCRF-CEM; 19.9% in the test with NCI-H226; under 10% in the test on MDA-MB-435; 16.8% in the test on RPMI-8226; 12.3% in the test on Malme-3M; under 10% in the test on SK-MEL-5. Besides, the inhibition of growth at 10 µM is 30.3% in the test on CAKI-1; 22.6% in the test on PC-3; under 10% in the test with NCI-H522; under 10% in the test on A498; under 10% in the test on OVCAR-4; under 10% in the test on MOLT-4. In addition, the inhibition of growth at 10 µM with LOX IMVI came out at 10.4%.
Turning to `O=C(O)c1ccc([N+](=O)[O-])cc1Sc1nc2ccc(Cl)cc2c(=O)n1-c1ccccc1`, the zone of inhibition at 200 µg/disc in the test on Staphylococcus aureus worked out at 14 mm; with Pseudomonas aeruginosa, 8 mm; in the test on Bacillus subtilis [3], 20 mm; in the test with Micrococcus luteus it was 8 mm; in the test with Escherichia coli, 8 mm. In addition, inhibition against Dihydrofolate reductase was half-maximal at 10 µM (IC50). This molecule also yielded an MIC with Bacillus subtilis [4] of 4 µg/mL (≈ 8.81 µM).
Regarding `O=C(O)c1ccc([N+](=O)[O-])cc1Sc1nc2ccc(Cl)cc2c(=O)n1Cc1ccccc1`, the zone of inhibition at 200 µg/disc came out at 8 mm in the test with Staphylococcus aureus; 8 mm in the test with Pseudomonas aeruginosa; 15 mm in the test on Bacillus subtilis [3]; 8 mm with Micrococcus luteus; 8 mm in the test on Escherichia coli. Moreover, half-maximal inhibition on Dihydrofolate reductase (IC50) was put at 8 µM.
Regarding `CCOC(=O)c1nc(N)sc1Sc1nc2ccc(Cl)cc2c(=O)n1-c1ccccc1`, the zone of inhibition at 200 µg/disc in the test on Staphylococcus aureus, in the test with Pseudomonas aeruginosa, in the test with Bacillus subtilis [3], in the test with Micrococcus luteus and in the test with Escherichia coli was 8 mm in each case. For the same molecule, on Dihydrofolate reductase, half-maximal inhibition (IC50) was put at 3 µM.
For the molecule `Cc1ccc2nc(Sc3cc([N+](=O)[O-])ccc3C(=O)O)n(-c3ccccc3)c(=O)c2c1`, the zone of inhibition at 200 µg/disc in the test on Staphylococcus aureus, in the test with Pseudomonas aeruginosa, with Bacillus subtilis [3], in the test on Micrococcus luteus and with Escherichia coli was 8 mm throughout. Further, it took 10 µM to reach half-maximal inhibition against Dihydrofolate reductase (IC50).
With `COc1cc2nc(Sc3cc([N+](=O)[O-])ccc3C(=O)O)n(Cc3ccccc3)c(=O)c2cc1OC`, the zone of inhibition at 200 µg/disc was determined as 18 mm with Staphylococcus aureus; 8 mm with Pseudomonas aeruginosa; 8 mm in the test with Bacillus subtilis [3]; 8 mm with Micrococcus luteus; 8 mm in the test with Escherichia coli. In addition, the IC50 at Dihydrofolate reductase was 3 µM.
In the case of `CCOC(=O)c1nc(N)sc1Sc1nc2cc(OC)c(OC)cc2c(=O)n1Cc1ccccc1`, the zone of inhibition at 200 µg/disc in the test on Staphylococcus aureus worked out at 18 mm; in the test on Pseudomonas aeruginosa, 8 mm; with Bacillus subtilis [3] it was 20 mm; in the test with Micrococcus luteus, 8 mm; with Escherichia coli it was 8 mm. The half-inhibitory concentration (IC50) against Dihydrofolate reductase was found to be 2 µM.
As for `Cc1ccc2nc(Sc3cc([N+](=O)[O-])ccc3C(=O)O)n(Cc3ccccc3)c(=O)c2c1`, the zone of inhibition at 200 µg/disc with Staphylococcus aureus, in the test with Pseudomonas aeruginosa, with Bacillus subtilis [3], in the test on Micrococcus luteus and in the test with Escherichia coli was 8 mm throughout. This molecule returned a 50% inhibitory concentration (IC50) against Dihydrofolate reductase of 12 µM.
With `CCOC(=O)c1nc(N)sc1Sc1nc2cc(OC)c(OC)cc2c(=O)n1-c1ccccc1`, the zone of inhibition at 200 µg/disc in the test with Staphylococcus aureus, in the test on Pseudomonas aeruginosa, in the test on Bacillus subtilis [3], with Micrococcus luteus and in the test on Escherichia coli was 8 mm each time. This molecule also came in with an IC50 against Dihydrofolate reductase of 0.3 µM.
